ChEMBL document CHEMBL1132593, “Structure-activity relationships of pyrazole derivatives as cannabinoid receptor antagonists” (J Med Chem, 1999)

Key:
Cannabinoid receptor 1 = Cannabinoid receptor 1 (Rattus norvegicus, UniProt P20272); test: Binding affinity against Cannabinoid receptor 1 in rat forebrain
Mus musculus [1] = organism: Mus musculus; test: Dissociation constant [316(nM)] in mouse isolated vas deferens using the cannabinoid receptor agonist.; format: functional, organism-based
How it was run: (§1)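 Mouse isolated vas deferens. Antagonist tested at the stated concentration against WIN55,212-2 inhibition of electrically evoked contractions. Drugs dispersed in saline with two parts Tween 80 by weight, with Tween 80 as the reference. Dose ratio (95% confidence limits) from a symmetrical 2+2 dose parallel line assay. Kd from (x−1) = B/Kd.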

[2] = tested on: Cannabinoid receptor CB1 (Rattus norvegicus) and CB2 (Mus musculus); test: Ratio of the binding affinities against rat CB1 to that of mouse CB2; activity value is 1:2.7
Cavia porcellus [3] = organism: Cavia porcellus; test: Dissociation constant [1000(nM)] in myenteric plexus-longitudinal muscle of guinea pig small intestine using the cannabinoid receptor agonist.; format: functional, organism-based
How it was run: (§2)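 Guinea pig small intestine myenteric plexus-longitudinal muscle. Antagonist tested at the stated concentration against WIN55,212-2 inhibition of electrically evoked contractions. Drugs mixed with two parts Tween 80 by weight and dispersed in saline; Tween 80 served as the reference. Dose ratio from a symmetrical (2+2) dose parallel line assay on the steepest part of the curve. Kd = B/(x−1).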

Cannabinoid receptor 2 = Cannabinoid receptor 2 (Mus musculus, UniProt P47936); test: Binding affinity against Cannabinoid receptor 2 in mouse spleen; format: tissue-based
How it was run: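 Membranes from frozen mouse spleen (CB2), about 50 μg, prepared in silanized tubes. Incubated 1 h at 30 °C in TME with 0.1% fatty-acid-free BSA, 0.8 nM [3H]2 and varying ligand concentrations. Filtration, four ice-cold washes with buffer containing 0.5% BSA, then scintillation counting. Nonspecific binding defined with 100 nM 2. Three independent experiments in duplicate, normalized to specific binding; 95% confidence limits.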

Cavia porcellus [4] = organism: Cavia porcellus; test: Dissociation constant [100(nM)] in myenteric plexus-longitudinal muscle of guinea pig small intestine using the cannabinoid receptor agonist.; format: functional, organism-based; how it was run: as §2
Mus musculus [5] = organism: Mus musculus; test: Dissociation constant [1000(nM)] in mouse isolated vas deferens using the cannabinoid receptor agonist.; format: functional, organism-based; how it was run: as §1
[6] = biological target: T1, Cannabinoid receptor (Homo sapiens) (UniProt P34972+P21554); test: Ratio of the binding affinities against rat CB1 to that of mouse CB2; activity value is 1:17; format: protein assay
[7] = biological target: T1, Cannabinoid receptor (Homo sapiens); test: Ratio of the binding affinities against rat CB1 to that of mouse CB2; activity value is 1:7.2; format: protein assay
[8] = tested on: Cannabinoid receptor CB1 (Rattus norvegicus) and CB2 (Mus musculus); test: Ratio of the binding affinities against rat CB1 to that of mouse CB2; activity value is 1:37
Mus musculus [9] = organism: Mus musculus; test: Dissociation constant [31.6(nM)] in mouse isolated vas deferens using the cannabinoid receptor agonist.; format: functional, organism-based; how it was run: as §1
[10] = biological target: T1, Cannabinoid receptor (Homo sapiens); test: Ratio of the binding affinities against rat CB1 to that of mouse CB2; activity value is 1:85; format: protein assay

Sequence of Cannabinoid receptor 2 (P47936 whole entry): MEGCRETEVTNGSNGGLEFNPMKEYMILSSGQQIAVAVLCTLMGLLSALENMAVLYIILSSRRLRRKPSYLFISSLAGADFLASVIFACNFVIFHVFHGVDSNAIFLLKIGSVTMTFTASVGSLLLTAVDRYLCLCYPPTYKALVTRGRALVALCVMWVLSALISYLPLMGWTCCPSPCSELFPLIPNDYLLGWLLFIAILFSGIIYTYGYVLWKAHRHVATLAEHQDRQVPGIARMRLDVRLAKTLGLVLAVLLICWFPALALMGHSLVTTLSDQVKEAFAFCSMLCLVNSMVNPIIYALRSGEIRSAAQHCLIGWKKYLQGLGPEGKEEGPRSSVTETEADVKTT
Sequence of Cannabinoid receptor 1 (P20272 whole entry): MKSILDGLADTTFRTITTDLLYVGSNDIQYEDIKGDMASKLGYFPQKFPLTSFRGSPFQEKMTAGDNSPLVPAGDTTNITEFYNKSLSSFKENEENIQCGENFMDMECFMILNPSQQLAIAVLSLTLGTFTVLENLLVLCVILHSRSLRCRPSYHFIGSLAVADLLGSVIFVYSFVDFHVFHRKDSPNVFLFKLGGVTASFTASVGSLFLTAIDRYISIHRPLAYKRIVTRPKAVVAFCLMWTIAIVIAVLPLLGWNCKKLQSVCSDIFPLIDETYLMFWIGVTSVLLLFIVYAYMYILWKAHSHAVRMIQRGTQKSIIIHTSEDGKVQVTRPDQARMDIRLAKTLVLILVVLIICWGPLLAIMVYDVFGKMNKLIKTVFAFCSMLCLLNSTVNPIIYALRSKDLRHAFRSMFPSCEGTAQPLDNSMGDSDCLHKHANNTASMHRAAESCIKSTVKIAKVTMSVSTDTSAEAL
T1 sequence (P21554 whole entry, looked up): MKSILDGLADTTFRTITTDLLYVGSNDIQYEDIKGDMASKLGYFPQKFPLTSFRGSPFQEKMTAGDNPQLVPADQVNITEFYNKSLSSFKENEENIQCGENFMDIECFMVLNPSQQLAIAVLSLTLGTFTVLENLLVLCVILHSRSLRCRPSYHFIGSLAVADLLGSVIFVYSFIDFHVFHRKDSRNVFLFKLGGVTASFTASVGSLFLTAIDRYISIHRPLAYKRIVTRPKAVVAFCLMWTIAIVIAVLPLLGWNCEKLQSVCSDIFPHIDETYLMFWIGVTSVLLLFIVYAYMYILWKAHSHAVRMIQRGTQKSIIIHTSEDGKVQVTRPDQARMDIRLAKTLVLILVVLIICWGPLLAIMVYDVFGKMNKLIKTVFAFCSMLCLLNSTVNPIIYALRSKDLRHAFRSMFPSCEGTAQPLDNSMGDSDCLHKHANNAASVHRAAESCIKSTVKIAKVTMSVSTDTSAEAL
T1 sequence (P34972 whole entry, looked up): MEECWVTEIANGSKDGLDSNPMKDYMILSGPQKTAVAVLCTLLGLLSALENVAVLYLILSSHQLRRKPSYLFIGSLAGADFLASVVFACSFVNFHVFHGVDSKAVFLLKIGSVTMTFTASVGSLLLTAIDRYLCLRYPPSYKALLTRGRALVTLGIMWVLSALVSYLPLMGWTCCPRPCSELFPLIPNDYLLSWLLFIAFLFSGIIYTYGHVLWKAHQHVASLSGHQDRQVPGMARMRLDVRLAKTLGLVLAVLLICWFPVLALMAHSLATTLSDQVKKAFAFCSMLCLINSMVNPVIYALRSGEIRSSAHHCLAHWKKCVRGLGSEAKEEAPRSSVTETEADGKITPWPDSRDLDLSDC

Row | Structure (SMILES) | Ki (Cannabinoid receptor 1) | Kd (Cavia porcellus [3]) | Ki (Cannabinoid receptor 2) | also measured
1 | Cc1c(C(=O)NN2CCCCC2)nn(-c2ccc(Cl)cc2Cl)c1-c1ccccc1[N+](=O)[O-] | 255 nM | 5.96 nM | 691 nM | Kd (Mus musculus [1]): 25.4 nM; Ratio [2]: 2.7
2 | Cc1c(C(=O)NN2CCCCC2)nn(-c2ccc(Cl)cc2Cl)c1-c1ccccc1N | 346 nM |  | 931 nM | Ratio [2]: 2.7; Kd (Cavia porcellus [4]): 11.2 nM; Kd (Mus musculus [5]): 118 nM
3 | Cc1c(C(=O)N(C)C2CCCCC2)nn(-c2ccc(Cl)cc2Cl)c1-c1ccc(Br)cc1 | 76.7 nM |  | 1260 nM | 
4 | Cc1c(C(=O)NN2CCCCC2)nn(-c2ccc(Cl)cc2Cl)c1-c1ccc([N+](=O)[O-])cc1 | 57.5 nM | 2.9 nM | 252 nM | Kd (Mus musculus [1]): 5.31 nM
5 | Cc1c(C(=O)NN2CCCCC2)nn(-c2ccc(Cl)cc2Cl)c1-c1ccccc1 |  | 7 nM | 217 nM | Kd (Mus musculus [1]): 28 nM
6 | Cc1c(C(=O)Nc2ccccc2)nn(-c2ccc(Cl)cc2Cl)c1-c1ccc(Br)cc1 | 31.1 nM |  | 6750 nM | Ratio [6]: 217
7 | Cc1c(C(=O)NC2CCCCC2)nn(-c2ccc(Cl)cc2Cl)c1-c1ccc(Br)cc1 | 11.7 nM |  | 1010 nM | Ratio [7]: 87
8 | Cc1c(C(=O)N2CCN(C)CC2)nn(-c2ccc(Cl)cc2Cl)c1-c1ccc(Br)cc1 | 326 nM | 12.3 nM | 2340 nM | Kd (Mus musculus [5]): 325 nM
9 | Cc1c(C(=O)N2CCCCC2)nn(-c2ccc(Cl)cc2Cl)c1-c1ccc(Br)cc1 | 125 nM | 4.72 nM | 4580 nM | Ratio [8]: 37; Kd (Mus musculus [5]): 172 nM
10 | CCc1c(C)c(C(=O)NN2CCCCC2)nn1-c1ccc(Cl)cc1Cl | 183 nM |  | 744 nM | 
11 | Cc1c(C(=O)NN2CCCCC2)nn(-c2ccc(Cl)cc2Cl)c1-c1ccc(Cl)cc1 [RIMONABANT] |  |  |  | Kd (Cavia porcellus [4]): 0.25 nM; Kd (Mus musculus [9]): 1.98 nM
12 | Cc1c(C(=O)NN2CCOCC2)nn(-c2ccc(Cl)cc2Cl)c1-c1ccc(Br)cc1 | 53.9 nM |  | 2450 nM | 
13 | Cc1c(C(=O)NN2CCCCC2)nn(-c2ccc(Cl)cc2Cl)c1-c1ccc(Br)cc1 | 16.8 nM |  | 1430 nM | Ratio [10]: 85; Kd (Cavia porcellus [4]): 0.32 nM; Kd (Mus musculus [9]): 2.64 nM
14 | Cc1c(C(=O)NN2CCCCC2)nn(-c2ccc(Cl)cc2Cl)c1-c1ccc(N)cc1 | 81.5 nM |  | 958 nM | Kd (Mus musculus [1]): 42.6 nM; Kd (Cavia porcellus [4]): 2.63 nM
15 | Cc1c(C(=O)NCCO)nn(-c2ccc(Cl)cc2Cl)c1-c1ccc(Br)cc1 | 1120 nM |  | 19000 nM | 
16 | Cc1c(C(=O)NN2CCCCC2)nn(-c2ccc(Cl)cc2)c1-c1ccc(Cl)cc1 |  |  | 836 nM | 
17 | Cc1c(C(=O)NN2CCCCC2)nn(-c2ccc(Cl)cc2Cl)c1-c1ccccc1I | 53.8 nM | 5.87 nM | 577 nM | Kd (Mus musculus [9]): 7.83 nM
18 | Cc1c(C(=O)NN2CCCCC2)nn(-c2ccc(Cl)cc2Cl)c1-c1ccc(I)cc1 |  |  |  | Kd (Cavia porcellus [4]): 0.22 nM; Kd (Mus musculus [9]): 0.5 nM
19 | Cc1c(C(=O)NN2CCCCCC2)nn(-c2ccc(Cl)cc2Cl)c1-c1ccc(Br)cc1 | 7.85 nM | 0.38 nM | 215 nM | Ratio [10]: 28; Kd (Mus musculus [1]): 6.8 nM
